This note sets out measurements from PubChem BioAssay.

The nature of experiment [1]: S. cerevisiae growth inhibition in permissive medium (OD615), pilot counter-assay for S. cerevisiae lifespan shortening project, permissive growth control (AID 705;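 active = growth inhibition above 25% in both replicates, a cutoff set 3 SD above the mean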). The settings on record: OD615, 24 h, at 10 µM, active compounds read high. The procedure, abridged: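 System: S. cerevisiae with engineered DeaD lifespan system. Medium: SC raffinose/galactose permissive medium. Doses: single compound dose of 10 µM, 0.25% DMSO final. Schedule: 24 h exposure, 30 °C. Measured by: OD615 turbidity read. Read-out: growth inhibition.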

The nature of experiment [2]: S. cerevisiae growth inhibition in restrictive medium, OD615, pilot screen, restrictive growth control, yeast lifespan reduction project (AID 706;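 active = growth inhibition above a set limit, 3 SD over mean compound inhibition, in both replicates, cut at about 43% in these data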;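 also: modified DeaD lifespan yeast strain shifted to restrictive glucose medium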). The note with it: OD615, 48 h, at 10 µM, active compounds read high. Summed up:
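Assay system – genetically modified Saccharomyces cerevisiae, DeaD replicative lifespan assay strain · Medium – CSMM-D glucose medium · Doses – 10 µM compound, 0.25% DMSO · Times – 4 h pre-incubation, 48 h exposure at 30 °C · Signal – optical density at 615 nm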

The nature of experiment [3]: doxorubicin toxicity protection in MRP-1 cells – H69AR cells, CellTiter-Glo, duplicate, MRP-1 activator project, pilot screen (AID 807;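 active = viability increase at or above a cutoff of the median across tested compounds plus 3 SD, cut at about 8.5% in these data, passing the limit was not always enough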;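 also: compound pretreatment 18-22 h then 72 h combined with doxorubicin; 0% = doxorubicin alone and 100% = vehicle without doxorubicin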). The settings on record: H69AR viability with doxorubicin, CellTiter-Glo luminescence; at 10 µM; active compounds read high.
Experiment [4] in a line: viability of HCT116 without oncogenic beta-catenin – human colon tumor cells, pilot screen (AID 823).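 Also: 0% = wells killed by 20 µM Hyamine and 100% = untreated DMSO cell wells.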 The note with it: HCT116 beta-catenin knockout viability, CellTiter-Glo, 60 h; at 10 µM; active compounds read low.
Experiment [5] is described as follows: viability of PTEN-null HCT116 cells – cell-based, HCT116 clonal line, CellTiter-Glo, pilot screen (AID 824;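 active = viability at or below 27.92% in each of two runs, the all-compound median minus 4 SD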;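 also: 0% = 20 µM Hyamine control and 100% = vehicle cell control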). The note with it: HCT116 PTEN-deleted viability, 60 h, at 10 µM, active compounds read low. (In general: ATP-based viability assays read luminescence as a measure of living cells.)
The nature of experiment [6]: RAM pathway blockade in budding yeast – dse1pr::URA3 reporter, 5-FOA selection, pilot screen (AID 869;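 active = inhibition over a set limit, the all-compound mean plus 3 SD, in both replicate runs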;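 also: 0% = DMSO wells with no growth and 100% = 10 µM 1-NA-PP1 with full growth; RAM network block rescues cells from 5-FOA so hits raise OD615 growth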). The note with it: S. cerevisiae dse1pr::URA3 5-FOA growth, OD615, 2 d; at 10 µM; active compounds read high; strain carries analog-sensitive mutant Cbk1 kinase.
The nature of experiment [7]: RAM signaling pathway blockade in yeast – S. cerevisiae, Pdr1DBD-CYC8 efflux-inhibited sensitized strain, primary screen (AID 1298;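 active = RAM network inhibition above 8.4% in each of two replicates, 3 SD over the compound average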;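 also: 0% = DMSO untreated cells without growth and 100% = 10 µM 1-NA-PP1 full growth; higher means more yeast growth rescued from 5-FOA killing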). The note with it: S. cerevisiae cbk1-as DSE1-URA3 strain, 5-FOA growth OD615, 2 d; at 50 µM; active compounds read high.

A number with no mark means an inactive call. Inconclusive results are not listed. Active and inactive are the calls of the source.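 The calls were made as follows, unless noted: active = cell viability at or below a set limit in both duplicate runs, the limit being the all-compound median minus 4 SD (cut at about 23% in these data, passing the limit was not always enough); inconclusive = no clear call, values can overlap the other calls; inactive = the rest.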

In general, viability refers to a read-out of living cells in per cent, often relative to untreated cells. In general, inhibition refers to the drop in the measured response relative to a control, in per cent. With `O=S(=O)(NCc1cccnc1)c1ccc(Cl)c(Cl)c1`, the growth inhibition in experiment [1] was -0.945%; in experiment [2] it was -19.6%. Further, in experiment [3], the viability increase was -0.3%. Further, the viability was 98.9% in experiment [4] and 93.8% in experiment [5]. The inhibition in experiment [6] is 0.75%. Further, the RAM network inhibition in experiment [7] is 4.18%.
With `COc1ccc(C(=O)Nc2nncs2)cc1S(=O)(=O)N1CC(c2ccccc2)CC1=O` (stereo not drawn), the growth inhibition in experiment [1] is -12.7%; in experiment [2], 18%. Further, the viability increase in experiment [3] is 0.31%. The viability is 101% in experiment [4] and 87% in experiment [5]. Besides, the inhibition in experiment [6] was 0.92%. Further, the RAM network inhibition in experiment [7] was 3.31%.
In the case of `CC(Oc1ccccc1)C(=O)OCC(=O)NC(=O)NCc1ccco1` (stereo not drawn), the growth inhibition in experiment [1] was -5%; in experiment [2], -0.75%. Also, the viability increase in experiment [3] is -1.78%. Also, the viability in experiment [4] is 97.9%; in experiment [5] it was 97.2%. Further, in experiment [6], the inhibition was 3.58%. Also, the RAM network inhibition in experiment [7] was 2.68%.
`CCN(CC)S(=O)(=O)c1ccc(Cl)c(C(=O)NC2CCCC2)c1`: the growth inhibition was -6.5% in experiment [1] and -7.35% in experiment [2]. The viability increase in experiment [3] was 0.17%. For the same compound, the figures for the viability in experiment [4] and in experiment [5] were 92.9% and 97.1%, respectively. Besides, the inhibition in experiment [6] was 0.145%. The RAM network inhibition in experiment [7] was 3.38%.
`Cn1c(NC(=O)c2ccccc2Br)cc(=O)n(C)c1=O`: the figures for the growth inhibition in experiment [1] and in experiment [2] were -9.54% and -19.3%, respectively. Moreover, the viability increase in experiment [3] was -3.97%. Also, the viability in experiment [4] is 105%; in experiment [5] it was 94.5%. The inhibition in experiment [6] is 1.15%. The RAM network inhibition in experiment [7] is 0.36%.
As for `CCCCN(C)Cc1c(C)[nH]c2ccc(OCC)cc2c1=O`, the growth inhibition in experiment [1] was -11.7%; in experiment [2], -20%. Besides, the viability increase in experiment [3] is -0.94%. In addition, the viability was 93.6% in experiment [4] and 97.9% in experiment [5]. The inhibition in experiment [6] is 1.4%. Moreover, the RAM network inhibition in experiment [7] is 4.04%.
For the compound `Cc1ccc(C2CC(c3ccccc3)n3ncnc3N2)cc1` (stereo not drawn), the growth inhibition was 1.32% in experiment [1] and 6.08% in experiment [2]. In experiment [3], the viability increase is 1.68%. The viability in experiment [4] is 99.9%; in experiment [5], 98.8%. In addition, the inhibition in experiment [6] was 0.06%. Further, in experiment [7], the RAM network inhibition is 1.8%.
On to `CCCOc1ccc2ccccc2c1/C=N/n1c(C)nnc1-n1nc(C)cc1C`, for which the growth inhibition in experiment [1] was -5.19%; in experiment [2] it was 1.04%. Further, in experiment [3], the viability increase is -4.98%. The viability is 18.6% (active) in experiment [4] and 19.6% (active) in experiment [5]. In addition, the inhibition in experiment [6] is -0.29%. Also, in experiment [7], the RAM network inhibition is -2.3%.
Regarding `CCOC(=O)c1sc(NC(=O)c2ccc3ncsc3c2)nc1C`, the values for the growth inhibition in experiment [1] and in experiment [2] were -5.17% and 0.14%, respectively. For the same compound, the viability increase in experiment [3] was -2.47%. For the same compound, the viability in experiment [4] is 84.2%; in experiment [5] it was 82.8%. In addition, the inhibition in experiment [6] was 2.75%. In addition, the RAM network inhibition in experiment [7] was 5.36%.
`O=C(Nc1ccccc1)OCC1CCCN2CCCCC12` (stereo not drawn): the growth inhibition was -12.9% in experiment [1] and -13.1% in experiment [2]. In addition, the viability increase in experiment [3] was -0.94%. Also, the viability in experiment [4] was 95.7%; in experiment [5], 97.4%. For the same compound, the inhibition in experiment [6] was 0.69%. Moreover, the RAM network inhibition in experiment [7] is 3.65%.
Regarding `Cc1c2cn[nH]c(=O)c2c(C)n1Cc1ccc(F)cc1`, the growth inhibition in experiment [1] was -17.7%; in experiment [2], -15%. For the same compound, the viability increase in experiment [3] is -3.21%. For the same compound, the viability in experiment [4] was 90.7%; in experiment [5] it was 98.5%. Moreover, the inhibition in experiment [6] was 1.83%. The RAM network inhibition in experiment [7] is 5.11%.
For `CC1CC(C)CN(C(=O)CSc2nnc(-c3ccc(Cl)cc3)o2)C1` (stereo not drawn), the growth inhibition in experiment [1] is -0.98%; in experiment [2], -3.64%. Moreover, in experiment [3], the viability increase was 1.73%. Moreover, the figures for the viability in experiment [4] and in experiment [5] were 94.1% and 89.2%, respectively. The inhibition in experiment [6] is 1.4%. In addition, the RAM network inhibition in experiment [7] is 7.35%.
Consider `COc1ccc(OC)c(C(C)NC(=O)c2ccco2)c1` (stereo not drawn), for which the growth inhibition in experiment [1] is -6.2%; in experiment [2], 2.66%. Besides, in experiment [3], the viability increase is -5.99%. For the same compound, the viability in experiment [4] was 40.8%; in experiment [5], 35.4%. Moreover, the inhibition in experiment [6] was 0.005%. In experiment [7], the RAM network inhibition was 0.72%.
For `CCOC(=O)c1[nH]c2c(c1C)C(=O)CC(c1ccc(F)cc1)C2` (stereo not drawn), the growth inhibition in experiment [1] was -5.83%; in experiment [2], -18.5%. Also, the viability increase in experiment [3] was -4.6%. Moreover, the viability in experiment [4] was 16.7% (active); in experiment [5], 20.4% (active). Further, in experiment [6], the inhibition is 0.11%. In addition, the RAM network inhibition in experiment [7] is 1.42%.
With `N#Cc1nc(COc2ccccc2)oc1N1CCCCC1`, the growth inhibition in experiment [1] was -9.45%; in experiment [2], 10.3%. Also, the viability increase in experiment [3] is 2.53%. For the same compound, the viability in experiment [4] was 87.5%; in experiment [5], 88.9%. The inhibition in experiment [6] was 0.495%. Also, the RAM network inhibition in experiment [7] is -1.83%.
Turning to `COc1ccc(CSc2nncn2N)cc1Br`, the growth inhibition in experiment [1] was 8.95%; in experiment [2], 5.08%. Moreover, in experiment [3], the viability increase was -2.01%. Moreover, the viability in experiment [4] is 101%; in experiment [5], 90.8%. For the same compound, the inhibition in experiment [6] is 1.08%. For the same compound, the RAM network inhibition in experiment [7] was 0.88%.
In the case of `Cc1cccc(-n2ncc3c(Nc4ccc(F)cc4)ncnc32)c1`, the results for the growth inhibition in experiment [1] and in experiment [2] were -11.3% and -5.18%, respectively. Further, in experiment [3], the viability increase is 2.21%. For the same compound, the viability in experiment [4] is 106%; in experiment [5] it was 95.4%. Besides, the inhibition in experiment [6] was 3.18%. The RAM network inhibition in experiment [7] was 1.56%.
Consider `COc1ccc(C)cc1NC(=O)c1cnc2scc(C)n2c1=O`, for which the values for the growth inhibition in experiment [1] and in experiment [2] were 9.45% and -0.68%, respectively. In experiment [3], the viability increase was -5.49%. Moreover, the viability in experiment [4] was 87.8%; in experiment [5], 84.8%. Further, the inhibition in experiment [6] is 3.21%. Moreover, the RAM network inhibition in experiment [7] is 3.95%.
As for `Cc1ccc(-n2ncc3c(NCCCN4CCOCC4)ncnc32)c(C)c1`, the growth inhibition in experiment [1] is -6.19%; in experiment [2], 6.86%. For the same compound, the viability increase in experiment [3] was -1.79%. The viability is 96.1% in experiment [4] and 93.9% in experiment [5]. In addition, the inhibition in experiment [6] was 2.75%. Also, in experiment [7], the RAM network inhibition is 0.42%.
